Screens as filed in PubChem BioAssay.
Myeloid diff 2: induction of myeloid progenitor differentiation, primary screen, cell-based, flow cytometry, MLPCN library | ER-HoxA9 myeloid progenitors, lysozyme-GFP differentiation | calls only at 10 µM | 360,000 compounds, 1% hits | AID 624256, 2012;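 active = normalized GFP-positive differentiation at or above the plate's own cutoff, the solvent-only control mean plus 3 SD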;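 also: cells exposed to compound for four days before flow analysis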
FXN GAA850 act: FXN promoter activators, primary screen, cell-based, luciferase luminescence, HEK293 lucGAA850. HEK293 lucGAA850 FXN promoter luciferase reporter, 24 h; percent of 10 µM SAHA response. activation, % at 6 µM. 360,000 compounds, 0.56% hits. AID 540364, 2011;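 active = activation above the average of all compounds screened plus 3 SD, cutoff fixed separately per campaign, cut at about 7.5% in these data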
T cell HTS: modulators of CD8 T cell-vesicle binding, primary screen, mouse 2C CD8+ T cells, flow cytometry | AID 2052, 2009 | response (vesicle binding), % at 7 µM | 2C CD8+ T cell-vesicle binding; active compounds read low | 330,000 compounds, 0.068% hits;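 active = response, share of CD8 T cells binding vesicles, and their 90th percentile fluorescence all below set limits, cut at about 80% in these data, passing the limit was not always enough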;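 also: values below 100% mean blocked vesicle binding to the CD8+ T cells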
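Assay system: 2C TCR transgenic mouse naive CD8+ T cells, MACS-purified | Read-out: CD8+ gate FL2 mean fluorescence as % of same-row positive control | Signal: High-throughput flow cytometry with anti-B7-1 and anti-CD8 staining | Timing: Binding step 1.5 h, 37 °C, antibody labelling 20 min, ice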
NR2E3 ag-1: NR2E3 agonists in two-hybrid cells, primary screen, cell-based, luminescence, CHO-S, Gal4-NCOR/VP16-NR2E3. luciferase. inhibition of corepressor binding, % at 3.98 µM. 360,000 compounds, 0.35% hits. Photoreceptor-specific nuclear receptor (Homo sapiens), Q9Y5X4;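 active = inhibition above the mean of all tested compounds plus 3 SD, cut at about 70% in these data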;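 also: higher means lower luciferase signal from less NR2E3 corepressor binding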
Target sequence (Q9Y5X4 whole entry, looked up, the tested form may be a part): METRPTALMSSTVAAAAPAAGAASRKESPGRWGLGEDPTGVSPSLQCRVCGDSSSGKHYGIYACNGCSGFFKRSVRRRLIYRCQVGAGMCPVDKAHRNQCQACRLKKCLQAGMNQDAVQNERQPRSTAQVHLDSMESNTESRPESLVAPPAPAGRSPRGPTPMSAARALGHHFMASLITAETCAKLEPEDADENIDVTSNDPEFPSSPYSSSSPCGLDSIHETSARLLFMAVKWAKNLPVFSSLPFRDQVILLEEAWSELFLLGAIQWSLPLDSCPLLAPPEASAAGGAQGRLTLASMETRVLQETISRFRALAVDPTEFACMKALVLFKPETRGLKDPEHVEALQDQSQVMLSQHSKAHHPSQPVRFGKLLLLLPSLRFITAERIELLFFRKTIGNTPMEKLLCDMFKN
NR2E3 ag-2: inhibitors of NR2E3-RetCOR corepressor binding, primary screen, NR2E3 agonist project, biochemical, TR-FRET, GST-NR2E3, biotin-RetCOR. 1536-well. inhibition of corepressor binding, % at 4.78 µM. 320,000 compounds, 0.12% hits;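 active = percent inhibition above the cutoff of mean plus 3 SD of all tested compounds, set per screening campaign, cut at about 20% in these data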
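Test system – NR2E3–RetCOR corepressor complex · Quantity – NR2E3 fusion 1.35 nM · Buffer or medium – Tris pH 7.5 · Incubation – Compound–protein incubation for 5 h at 4 °C · Technique – TR-FRET, Eu(K)-anti-GST donor, streptavidin-D2 acceptor, ex 340, em 617/671 nm · Evaluation – percent inhibition of 671/617 nm emission ratio versus biotin and DMSO controls · Plate – 1536-well format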
Myeloid diff: inducers of myeloid progenitor differentiation, confirmation, cell-based, GFP/Mac1 flow cytometry, cherry pick 01. shares compounds with Myeloid diff 2. 2,300 compounds, 2% hits. AID 651706, 2012. ER-HoxA9 myeloid progenitors, GFP/Mac1 double-positive flow. calls only;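 active = share of green or green-and-red cells above 9 and 9% in run 1 or 4 and 3% in run 2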
GFP autofluor: counter-screen for myeloid differentiation promoters: compound fluorescence. shares compounds with Myeloid diff 2. ER-HoxA9 myeloid progenitors, no estrogen, GFP autofluorescence flow cytometry; vehicle wells 0%, positive control 100%. fluorescence response, % (concentration not given with the values). 2,300 compounds, 7.4% hits;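 active = over 5% cells positive for green fluorescent reporter, or over 2% positive for both it and APC stain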
Of the large screens only hits and unclear results are named; the others gave an inactive call (follow-up assays come after a bar, where shown). A selection: hits, their analogues and other compounds. The true share with any hit is near 2%.

COc1ccccc1/C=C/C1(C(=O)NC2CCCC2)CC(=O)N1c1ccccc1 (configuration not stated)	Myeloid diff 2 active | Myeloid diff inactive | GFP autofluor inactive
CCN1CCN(S(=O)(=O)c2ccc(Cl)c(C(=O)N(C)C3CCCCC3)c2)CC1	none (no result: T cell HTS, NR2E3 ag-2)
CCCN1CCC(=O)N([C@H](CSc2ccccc2)Cc2ccccc2)CC1	none
COc1ccc(S(=O)(=O)Nc2cccc3c2O[C@H](CN(C)Cc2ccc(Oc4ccccc4)cc2)[C@@H](C)CN([C@H](C)CO)C3=O)cc1	none (no result: NR2E3 ag-2)
Oc1ccc(-c2cnc3c(Nc4cccc(OC(F)(F)C(F)F)c4)nccn23)cc1	Myeloid diff 2 active (no result: T cell HTS, NR2E3 ag-2) | Myeloid diff inactive | GFP autofluor inactive
CC(C)C(=O)Nc1ccc(Cl)cc1-c1nc2ccccc2[nH]c1=O	none
COc1ccc(S(=O)(=O)NC(=O)C2(C)CCN2C(=O)Cc2ccccc2)cc1OC (configuration not stated)	none (no result: T cell HTS, NR2E3 ag-2)
CCc1cccc(NC(=O)CCCN2C(=O)NC(C)(C)C2=O)c1	none
Nc1nnc(N)c2ccccc12	Myeloid diff 2 active | Myeloid diff inactive | GFP autofluor inactive
CC(/C=C/c1ccc(N(C)C)cc1)=N/N=C1/NC(=O)CC(C(=O)Nc2ccc(Cl)cc2)S1 (configuration not stated)	Myeloid diff 2 active | Myeloid diff inactive | GFP autofluor inactive
COc1cc(COCC(O)CN2CCN(CCN3C(=O)c4cccc5cccc(c45)C3=O)CC2)cc(OC)c1OC (configuration not stated)	Myeloid diff 2 active | Myeloid diff inactive | GFP autofluor inactive
COc1ccc(NC(=O)c2sccc2SCc2cccc(C(F)(F)F)c2)cc1	none | Myeloid diff inactive | GFP autofluor inactive
O=C(c1ccc(Br)o1)N1CCN(C23CC4CC(CC(C4)C2)C3)CC1	none
Nc1nc(CSC(=S)N2CCOCC2)nc(Nc2ccc(F)cc2)n1	none
CCNC(=S)NNC(=O)c1csc(C)c1	none
CC[C@@]1(C(=O)OC)N[C@H](CN(C)C(=O)COC)[C@@H]2C(=O)N(Cc3ccccc3)C(=O)[C@@H]21	Myeloid diff 2 active (no result: NR2E3 ag-2) | Myeloid diff inactive | GFP autofluor 7.3
COc1ccc(/C=C/C(O)=C2/C(=O)N(C)C3(C)CC2c2ccccc2O3)cc1 (configuration not stated)	Myeloid diff 2 active | Myeloid diff active | GFP autofluor inactive
C[C@H](O)[C@@H]1C(=O)N2CCc3c([nH]c4ccccc34)[C@@H]2C[C@@H]1N(C)Cc1ccc2c(c1)OCO2	none (no result: T cell HTS, NR2E3 ag-2)
COc1cccc(-n2cnc3scc(-c4cccs4)c3c2=O)c1	none
CC(C)n1nnnc1C1c2ccccc2C(=O)N1CCCN1CCOCC1 (configuration not stated)	none (no result: FXN GAA850 act, T cell HTS, NR2E3 ag-2)
COc1cccc(-c2csc(NNC(=O)c3cccs3)n2)c1	none
O=C(O)Cc1cn(-c2ccccc2)nc1-c1ccccc1	none
Cc1cc(Cl)ccc1OC(C)C(=O)Nc1ccc(S(=O)(=O)N2CCOCC2)cc1 (configuration not stated)	none
COc1cccc(-c2ccc(NC(=O)C3CCCN(Cc4nccn4C)C3)cc2)c1 (configuration not stated)	none
Cc1ccncc1CNC(=O)c1ccccc1	none (no result: T cell HTS, NR2E3 ag-2)
O=C(O)c1ccc(S(=O)(=O)NC2CCCc3ccccc32)cc1 (configuration not stated)	none
FC(F)(F)c1ccc(N2CCN(c3cc(-c4ccccc4)nc4ncnn34)CC2)nc1	none | Myeloid diff inactive | GFP autofluor inactive
O=c1c2c(nc3nc(CCc4ccccc4)[nH]n13)CCC2	Myeloid diff 2 active | Myeloid diff inactive | GFP autofluor inactive
O=C(c1ccccc1Cl)N1CCN(c2ncccn2)CC1	none
COc1ccccc1NS(=O)(=O)c1ccc(Cl)c(NC(=O)c2sc3cc(Cl)ccc3c2Cl)c1	none (no result: Myeloid diff 2)
CN(C)S(=O)(=O)c1ccc(N2C(=O)CC2(/C=C/c2ccccc2)C(=O)NC2CCCC2)cc1 (configuration not stated)	none
COc1cccc(-c2csc(NC(=O)Oc3ccccc3)n2)c1	none | Myeloid diff inactive | GFP autofluor inactive
O=C(NN1C(=O)/C(=C/C=C/c2ccco2)SC1=S)c1ccccc1O	none
C/C(=N\NC(=S)Nc1cccc(C)c1)c1cccc(N)c1	none
O=C(Nc1ncc(S(=O)(=O)c2ccc([N+](=O)[O-])cc2)s1)c1ccccc1F	Myeloid diff 2 active | Myeloid diff inactive | GFP autofluor inactive
Cc1nc(-n2[nH]c3c(c2=O)CCCC3)[nH]c(=O)c1Cc1ccccc1	none | Myeloid diff inactive | GFP autofluor inactive
Cc1c(NS(=O)(=O)c2cccs2)cccc1-c1nc2cccnc2s1	none
CCOC(=O)C1(C)CCCN(C(=O)c2ccc3c(c2)OCO3)C1 (configuration not stated)	none (no result: T cell HTS, NR2E3 ag-2)
Cc1ccsc1C(=O)OCC(=O)N(C)C1CCCCC1	none (no result: NR2E3 ag-2)
COc1cccc(C(=O)COC(=O)C(C)N2C(=O)c3ccccc3C2=O)c1 (configuration not stated)	none | Myeloid diff inactive | GFP autofluor inactive
CCCCCC(=O)N1C[C@H](n2cc(COC(=O)c3ccccc3)nn2)[C@@H](O)C[C@@H]1c1ccc(OC)cc1	none (no result: T cell HTS, NR2E3 ag-2)
CN1C(C)(C)CC(O)(C(=O)O)CC1(C)C	none (no result: FXN GAA850 act, T cell HTS, NR2E3 ag-2)
C/C(=N\NC(=O)C1CCCN(S(=O)(=O)c2ccccc2)C1)c1ccncc1 (configuration not stated)	none
O=C(Nc1cc(Br)ccc1O)c1cc(-c2cccs2)on1	Myeloid diff 2 active | Myeloid diff inactive | GFP autofluor inactive
COCCNc1nc(NCc2cccc(OC)c2)c2sc(-c3ccccc3)cc2n1	Myeloid diff 2 active (no result: T cell HTS, NR2E3 ag-2) | Myeloid diff inactive | GFP autofluor inactive
O=C(O)c1ccc(-c2ccc(/C=c3/sc4nc5ccccc5n4c3=O)o2)cc1Cl	none | Myeloid diff inactive | GFP autofluor inactive
O=C(COc1cc(F)ccc1[N+](=O)[O-])Nc1cccc(S(=O)(=O)NC2=NCCC2)c1	none
